From PubChem
Hits are enriched below; roughly 1.2% of the tested compounds scored in any of these assays.
PMI activator = activators of human phosphomannose isomerase; activation factor at 20 µM; P34949; purified human PMI, coupled resazurin fluorescence, 20 min; stronger effect = higher value; 1 = vehicle control, 0 substrate-free wells; actives 0.005% (n = 190,000);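 active = activation factor of 2 or more at 20 µM, relative to plate controls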
Target sequence (P34949 whole entry, looked up): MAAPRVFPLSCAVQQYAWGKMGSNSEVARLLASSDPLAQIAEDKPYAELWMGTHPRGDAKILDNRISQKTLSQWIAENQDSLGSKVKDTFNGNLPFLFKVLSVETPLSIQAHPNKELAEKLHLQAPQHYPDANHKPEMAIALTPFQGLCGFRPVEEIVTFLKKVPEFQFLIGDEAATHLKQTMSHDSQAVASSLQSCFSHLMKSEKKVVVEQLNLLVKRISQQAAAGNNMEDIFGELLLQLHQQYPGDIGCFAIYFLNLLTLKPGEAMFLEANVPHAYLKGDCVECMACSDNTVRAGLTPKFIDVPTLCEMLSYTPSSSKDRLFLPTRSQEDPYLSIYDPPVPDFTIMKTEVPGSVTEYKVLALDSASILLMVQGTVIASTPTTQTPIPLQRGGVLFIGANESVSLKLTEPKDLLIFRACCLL
DTT redox prof = compounds producing H2O2 with reducing agent – biochemical, NIH compound library profiling, artefact control for MLSCN library redox annotation, primary screen; AID 878; DTT-dependent redox cycling H2O2, phenol red/HRP absorbance; 100% = 100 µM peroxide control, 0% = buffer; actives 0.03% (n = 200,000); activation, % at 10 µM;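 active = activation of at least 50% relative to the plate's high and low controls in the primary single-dose screen; inactive = activation below 50%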;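 also: compound incubated with DTT at 0.8 mM final as the reducing agent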
PMI act satM6P = increases human PMI activity with near-saturating mannose 6-phosphate; P34949; actives 0.34% (n = 190,000); activation factor at 20 µM; coupled PMI enzyme assay, resazurin fluorescence, 20 min; stronger effect = higher value; 1 = untreated enzyme, 0 = substrate-free blank;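 active = activation factor of 2 or more at 20 µM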
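Test system: human phosphomannose isomerase with PGI, G6PDH, diaphorase coupling enzymes; amount: 15 ng/mL PMI; incubation: enzyme reaction with compound 20 min at room temperature; technique: resorufin fluorescence (Ex 544/Em 590 nm) from resazurin via diaphorase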
Efa HMGR inh = inhibitors of class II HMG-CoA reductase from Enterococcus faecalis | purified E. faecalis HMGR, NADPH absorbance 340 nm kinetic | actives 0.41% (n = 190,000) | inhibition, % at 10 µM;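 active = inhibition above a set limit, the median over all tested compounds plus 3 SD, cut at about 9.5% in these data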;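 also: enzyme runs in reverse so mevalonate oxidation gives rising NADPH absorbance; 0% = complete reaction with DMSO and 100% = background rate lacking mevalonate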
NCF1 inh = inhibitors of human p47phox binding; P14598; p47phox/p22phox peptide binding, fluorescence polarization, 2 h; inhibition, % at 24.7 µM; actives 0.53% (n = 220,000); AID 1274;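 active = inhibition above about 30%, limit read from the data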;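 also: 0% = p47phox with labelled peptide and 100% = labelled peptide alone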
Diaph act CS = counter-screen for diaphorase-based assays: diaphorase activators and chemical reducers; Diaphorase/resazurin coupled assay, resorufin fluorescence, 16 min; stronger effect = higher value; 1 = vehicle wells, 0 = NADH-free wells; activation factor at 20 µM; actives 0.005% (n = 190,000); AID 1229;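 active = diaphorase activity raised at least twofold by the compound at 20 µM; inactive = activation factor below 2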
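test system = bacterial diaphorase enzyme (C. kluyveri) | quantity = enzyme 0.07 U/mL final | reagent = NADH substrate 0.114 mM plus resazurin dye 0.1 mM, final | incubation = 16 min enzyme reaction, ambient temperature | buffer or medium = HEPES pH 7.4 buffer with MgCl2 and Tween 20 | signal = fluorescence of resorufin, 544 nm excitation, 590 nm emission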
Starred values were filed as active, the others as inactive; / = no result shown.

SMILES | PMI activator | DTT redox prof | PMI act satM6P | Efa HMGR inh | NCF1 inh | Diaph act CS
O=C(NC1CCS(=O)(=O)C1)c1cc(-c2ccccc2)nc2ccccc12 (stereo not given) | 0.9 | -2 | 0.9 | -5 | 6 | 0.9
CCC(=O)Nc1nc2ccccc2n1CCN1CCOCC1 | 1.1 | -1 | 1 | 6 | 38* | 0.9
CCOc1nc(NCc2ccco2)nc(Nc2ccccc2F)n1 | 0.8 | 1 | 0.9 | 13* | -5 | 0.8
CC(=O)c1ccc(N2CCN(C(=O)Nc3cccc(F)c3)CC2)cc1 | 1 | 0 | 1 | -5 | -3 | 0.9
CCOc1ccc(CCNS(=O)(=O)c2cnc[nH]2)cc1OCC | 0.9 | -1 | 0.9 | -3 | 62* | 0.9
CCCc1cc(=O)[nH]c(SCC(=O)c2ccc3c(c2)NC(=O)CO3)n1 | / | / | / | / | -19 | /
Cn1ccnc1C(O)(c1ccccc1)c1nccn1C | / | / | / | / | 48* | /
N#Cc1cc2cc3c(cc2nc1N1CCOCC1)OCO3 | 1.7 | 0 | 2.1* | 0 | -2 | 0.8
Cc1nccn1CC(=O)N/N=C/c1ccccc1O | / | / | / | / | 6 | /
CCC(=O)Nc1ccc(/C(C)=N\NS(=O)(=O)c2ccc(C)cc2)cc1 | 1 | -5 | 1 | -3 | 170* | 1
CC12CC(c3ccccc3O1)N(C(=O)c1ccco1)C(=S)N2c1ccc(F)cc1 (stereo not given) | 1 | -9 | 1 | -2 | -11 | 1
CCOC(=O)/C(C(=O)Nc1ccccc1Cl)=C1/NC(C)(C)Cc2ccccc21 | 0.8 | -3 | 0.8 | 4 | -11 | 0.9
CCOc1ccc(-c2nnn(CC(=O)Nc3ccccc3OC)n2)cc1OCC | 0.9 | 0 | 0.9 | -7 | 31* | 0.9
Cc1[nH]c2ccccc2c1/C=N/NC(=O)c1cccc(F)c1 | 0.9 | 0 | 0.8 | 3 | 1 | 0.8
CCC(=O)N(Cc1ccco1)c1nc(-c2ccc(OC)cc2)cs1 | 1.1 | 3 | 1.1 | 12* | 3 | 1
O=C1/C(=C/c2ccc([N+](=O)[O-])cc2)C=C(c2ccccc2)N1c1ccc(O)cc1 | 0.8 | 0 | 0.8 | -6 | 56* | 1
COCc1cc(C)nc(N/N=C/c2ccc(-c3ccc(Cl)cc3[N+](=O)[O-])o2)c1C#N | 0.9 | 5 | 0.4 | -4 | 40* | 0.7
CC(=O)c1c(C)[nH]c(C(=O)Nc2cccc(S(=O)(=O)N(C)c3ccccc3)c2)c1C | 1 | 0 | 0.9 | -2 | -21 | 0.8
CCn1cc(CN2CCc3c([nH]c4ccccc34)C2c2cccc(OC)c2)c(C)n1 (stereo not given) | 1 | 1 | 0.8 | -6 | -3 | 0.9
O=C(N=Nc1c(O)[nH]c2ccc(Br)cc12)c1cc(-c2cccs2)nc2ccccc12 | 1 | 0 | 1 | 2 | 60* | 1
O=C(Nc1cccc(C(=O)O)c1)/C(=C\c1ccccc1)NC(=O)c1cccc2ccccc12 | 1 | 0 | 1 | 0 | 122* | 0.8
COc1cc(C2NC(=O)NC(c3ccccc3)=C2C(C)=O)cc(Cl)c1OCC(=O)O (stereo not given) | 1.1 | 0 | 1.1 | 14* | -6 | 1
O=c1[nH]c(-c2ccccc2)cs1 | 1 | 0 | 1.1 | -3 | 8 | 0.9
Cc1cc(N2CCCC2)c(F)cc1/C=C\[N+](=O)[O-] | 1 | 0 | 0.9 | -2 | 79* | 1
CCn1c(-c2csc3ccccc23)n[nH]c1=S | 1 | -1 | 1 | 0 | -5 | 0.8
SMILES | PMI activator | DTT redox prof | PMI act satM6P | Efa HMGR inh | NCF1 inh | Diaph act CS
COC(=O)CC1Sc2ccccc2NC1=O (stereo not given) | 0.9 | 1 | 1 | 1 | 0 | 0.9
CCCCCCCCOC(=O)c1c(CSC(=N)N)n(C)c2cc(Br)c(OC(C)=O)cc12 | / | / | / | / | 88* | /
COc1ccc(-c2cn3c(C)c(C(=O)Nc4cccc(C)n4)sc3n2)cc1 | 1.7 | 0 | 2* | 3 | -22 | 1
Cn1c(=O)c2cn3c(c2n(C)c1=O)C(c1ccccc1)CC(c1ccccc1)=N3 (stereo not given) | 1.5 | -4 | 2* | -1 | -49 | 0.8
COc1ccc(N2C(=O)C3C(C2=O)C(C(=O)c2ccc(Cl)cc2)N2CCCC32)cc1 (stereo not given) | / | / | / | / | -15 | /
Cc1ccc(C)c(/C=C(\C(=O)O)c2ccc(S(=O)(=O)N3CCCCC3)s2)c1 | 1.5 | 0 | 1.4 | 1 | -10 | 0.9
COC(=O)CN(C#N)c1nc(NC(C)C)nc(NC(C)C)n1 | 1.1 | -2 | 1 | 6 | -13 | 1
O=C(c1nc2ccccn2c1CN1CCCC(c2nc3ccccc3o2)C1)N1CCCC1 (stereo not given) | 0.9 | 0 | 0.9 | -5 | -12 | 0.8
COc1cccc(NC(=S)N(CCN(C)C)C(C)c2ccncc2)c1 (stereo not given) | / | / | / | / | -6 | /
O=C(c1ccc([N+](=O)[O-])cc1)N1CCSC1c1ccccc1Cl (stereo not given) | 0.9 | -1 | 0.9 | 11* | -3 | 0.9
O=S(=O)(Nc1ccccn1)c1cccs1 | 1 | -1 | 1 | -6 | -4 | 0.8
O=C(COc1cc(O)c2c(=O)cc(-c3ccccc3)oc2c1)c1ccccc1 | 1 | 2 | 1 | -2 | -9 | 1
CC(=O)CSc1nnc(C(F)(F)F)n1C | / | / | / | / | -15 | /
CC(=O)Nc1ccc(S(=O)(=O)Nc2cccc(-c3ccc4nncn4n3)c2)cc1 | 1 | 0 | 0.9 | 11* | -6 | 0.8
CC(=O)Oc1ccc2c(=O)c(-c3nc4ccccc4s3)coc2c1 | 1 | -2 | 1 | -3 | -1 | 1
COc1ccc(NC(=O)CSc2nccn2C)cc1S(N)(=O)=O | 1 | 4 | 1 | 10* | -3 | 0.9
N#Cc1ccccc1Cn1c(=O)n(CCC(=O)NCc2ccco2)c(=O)c2ccccc21 | 1.1 | 0 | 1.1 | -3 | -3 | 1
CC(=O)OCC1=C(C(=O)O)N2C(=O)C(NC(=O)c3ccc(F)cc3)C2SC1 (stereo not given) | 1 | 0 | 1 | 11* | -9 | 0.9
COc1cc(S(=O)(=O)N2CCC(c3nc4ccccc4s3)CC2)ccc1S(=O)(=O)NC1CCCC1 | 0.9 | 0 | 0.9 | 14* | -13 | 0.9
O=C(Nc1nc2ccccc2n1CCN1CCOCC1)c1ccc(Cl)cc1 | / | / | / | / | -12 | /
COc1ccnc(N=CNOCc2ccc(Cl)cc2)c1C#N | / | / | / | / | -19 | /
N#Cc1ccccc1Cn1c(=O)n(Cc2ccc(C(=O)NCc3ccco3)cc2)c(=O)c2ccccc21 | 0.9 | -1 | 1 | 0 | 30* | 1
CCOC(=O)/C(C)=C1\NC(C)(C)Cc2ccccc21 | 0.1 | 0 | 0.1 | / | 62* | 0.8
Cc1ccc(-n2cnc3sc(C)c(C)c3c2=O)cc1 | 0.9 | 0 | 0.9 | 13* | -4 | 0.9
O=C(/N=C1\NC(=O)C(F)(C(F)(F)F)S1)NC1CCCCC1 (stereo not given) | 0.3 | / | 0.5 | -5 | -9 | 0.8
COc1cc2[nH]c(=S)nc(NC3CCCC3)c2cc1OC | 1.8 | 0 | 2.5* | -3 | -6 | 1
COC(=O)c1ccc2c(=O)n(Cc3ccco3)c(SCC(=O)Nc3ccccc3Cl)nc2c1 | 0.9 | 1 | 0.9 | -8 | 46* | 0.9
COc1ccc(C(=O)C(OC(=O)c2ccc(C)c(NC(C)=O)c2)c2ccccc2)cc1 (stereo not given) | 0.9 | 3 | 0.9 | -7 | -3 | 0.7
